Data on 21 molecules can be found in ChEMBL document CHEMBL1137735, “Novel 4H-1,3,4-oxadiazin-5(6H)-ones with hydrophobic and long alkyl chains: design, synthesis, and bioactive diversity on inhibition of monoamine oxidase, chitin biosynthesis and tumor cell” (Eur J Med Chem, 2009).

Activity calls are given as the source filed them. No cut-off for these calls is given here.

The test system of assay [1] is Saccharomyces cerevisiae. Put plainly: Inhibition of chitin synthase-mediated chitin synthesis in yeast by high throughput assay. The method in brief:
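Enzyme source is Saccharomyces cerevisiae cell extract, run in a modified non-radioactive chitin synthase assay; five serial dilutions per compound tested to follow concentration dependence.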

Assay [2] has as its system Saccharomyces cerevisiae. The assay is described as follows: Inhibition of chitin synthase-mediated chitin synthesis in yeast at 250 uM by high throughput assay. The method in brief: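 Yeast Saccharomyces cerevisiae cell extracts used as chitin synthase source in a modified non-radioactive chitin synthase assay; compounds screened at a single fixed level.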
The species entered for assay [3] is Rattus norvegicus. The assay is described as follows: Inhibition of rat brain mitochondrial MAO at 0.008 mmol/L by kynuramine fluorimetric assay.
The species entered for assay [4] is Rattus norvegicus. The assay is described as follows: Inhibition of rat brain mitochondrial MAO at 0.08 mmol/L by kynuramine fluorimetric assay.
The species entered for assay [5] is Rattus norvegicus. Put plainly: Inhibition of rat brain mitochondrial MAO at 0.8 mmol/L by kynuramine fluorimetric assay.
The nature of assay [6]: Inhibition of rat brain mitochondrial MAO by kynuramine fluorimetric assay.
The test system of assay [7] is A549. The assay is described as follows: Cytotoxicity against human A549 cells by SRB assay. The class given is functional, cell-based. The procedure, abridged: (§1)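 Growth inhibition of human lung A-549 and prostate PC-3 cancer cell lines, read out by sulforhodamine B dye staining; IC50 taken as the concentration giving 50% inhibition.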
Assay [8] has as its system PC-3. The assay is described as follows: Cytotoxicity against human PC3 cells by SRB assay. The class given is functional, cell-based. The method in brief:
as §1
(In SRB staining, fixed cells bind dye roughly in proportion to their protein.)

Assay [9] is filed under the species Rattus norvegicus. The assay is described as follows: Inhibition of rat brain mitochondrial MAO at 0.01 mmol/L by kynuramine fluorimetric assay.
The species entered for assay [10] is Rattus norvegicus. The assay is described as follows: Inhibition of rat brain mitochondrial MAO at 0.1 mmol/L by kynuramine fluorimetric assay.
The species named for assay [11] is Rattus norvegicus. The assay is described as follows: Inhibition of rat brain mitochondrial MAO at 1 mmol/L by kynuramine fluorimetric assay.

With `C[C@@H]([C@H](N)C(=O)N[C@H](C(=O)O)[C@H]1O[C@@H](n2ccc(=O)[nH]c2=O)[C@H](O)[C@@H]1O)[C@H](O)c1ccc(O)cn1`, the inhibition entry in [1] is “Dose-dependent effect”.
With `N#CCCN1N=C(c2ccccc2)OCC1=O`, the outcome in assay [2] was Active.
`CCCCC(CCCC)N1N=C(c2ccc3c(c2)OCO3)OCC1=O`: the inhibition entry in [2] is “Active”.
Turning to `CCCCC(CCCC)N1N=C(c2cc(OC)c(OC)c(OC)c2)OCC1=O`, the inhibition in assay [3] stood at 14%; in assay [4], 23.5%; in [5], 61.4%. Also, the IC50 came to 410 µM in [6], 9.91 µM in assay [7] and 14.4 µM in [8]. In assay [2], the inhibition entry is “Active”.
Turning to `CCc1ccc(C2=NN(CCC#N)C(=O)CO2)cc1`, the inhibition in [3] came to 9.73%; in assay [4], 25.5%; in assay [5], 59.7%. Further, the IC50 in assay [6] was 430 µM; in assay [7] it was over 100 µM; in assay [8], over 100 µM. Also, in assay [2], the inhibition result is “Active”.
On to `CCCCC(CCCC)N1N=C(c2cccnc2OCC)OCC1=O`, for which the inhibition in [2] was 98%; in [1] it was “Dose-dependent effect”.
As for `CCCCC(CCCC)NNC(=O)c1ccc2c(c1)OCO2`, the inhibition in assay [9] turned out to be 0%; in assay [10], 13.8%; in assay [11] it was 62.8%.
`CCCCC(CCCC)N1N=C(c2ccc(Cl)cc2Cl)OCC1=O`: the inhibition result in [2] is “Active”.
On to `CCCCC(CCCC)NNC(=O)c1cccnc1OCC`, for which the values for the inhibition in assay [9], in assay [10] and in assay [11] were 0%, 6.09% and 21.7%, respectively.
With `CCCCC(CCCC)NNC(=O)c1ccccc1Cl`, the inhibition stood at 6.4% in [9], 5.13% in assay [10] and 14.2% in assay [11].
For the molecule `O=C(NC(=O)c1c(F)cccc1F)Nc1ccc(Cl)cc1`, in [2], the inhibition result was “inactive”.
As to `CCCCC(CCCC)NNC(=O)c1cc(OC)c(OC)c(OC)c1`, the half-inhibitory concentration (IC50) in [6] came to 2300 µM. Besides, the inhibition in assay [9] was determined as 4.67%; in assay [10], 8.16%; in assay [11], 35.5%.
On to `CCCCOC(=O)CCN1N=C(c2cccc(C)c2)OCC1=O`, for which the inhibition in assay [2] is 95%; in [1], “Dose-dependent effect”.
For `CCCCC(CCCC)N1N=C(c2ccc3ccccc3c2)OCC1=O`, the inhibition in [3] was 12.8%; in assay [4], 20.3%; in [5], 54.6%. Also, the concentration for half-maximal inhibition (IC50) in assay [6] was 600 µM; in assay [7] it was over 100 µM; in assay [8], 42.5 µM. For the same molecule, the inhibition entry in assay [2] was “Active”.
Consider `CCCCC(CCCC)NNC(=O)c1ccc(Cl)cc1`, for which it took 2610 µM to reach half-maximal inhibition in assay [6] (IC50). Moreover, the inhibition in assay [9] was 7.52%; in [10], 2.71%; in assay [11] it was 28.6%.
As to `CCCCC(CCCC)N1N=C(c2cc(C)cc(C)c2)OCC1=O`, the inhibition entry in [2] was “Active”.
The molecule `CCc1ccc(C(=O)NNCCC#N)cc1` came in with an IC50 in assay [6] of 240 µM. Moreover, the inhibition in assay [9] was found to be 2.8%; in assay [10], 37%; in assay [11], 71.2%.
With `CCCCC(CCCC)N1N=C(c2ccc(Cl)cc2)OCC1=O`, the values for the inhibition in assay [3], in [4] and in [5] were 11.2%, 28.2% and 58.8%, respectively. Moreover, the half-maximal inhibitory concentration (IC50) in assay [6] was 420 µM; in assay [7], 24.8 µM. In addition, the inhibition entry in [2] is “Active”.
In the case of `CCCCC(CCCC)NNC(=O)c1ccc(Cl)cc1Cl`, the inhibition is 9.33% in assay [9], 3.52% in assay [10] and 10.5% in assay [11].
In the case of `CCCCC(CCCC)N1N=C(c2ccc(CC)cc2)OCC1=O`, the inhibition entry in assay [2] is “Active”.
Regarding `CCCCC(CCCC)NNC(=O)c1ccc2ccccc2c1`, the inhibition was 0% in assay [9], 8.47% in assay [10] and 33.1% in assay [11].

The inhibition is how much of the control response was suppressed. Usually IC50 stands for the concentration needed to halve the response being measured. The low end stands for greater potency, the high end for weaker potency.
